Test results published in ChEMBL document CHEMBL4177770, “Discovery of MK-6169, a Potent Pan-Genotype Hepatitis C Virus NS5A Inhibitor with Optimized Activity against Common Resistance-Associated Substitutions” (J Med Chem, 2018).
Where a chain is given by its changes, count along the chain named.

Experiments:
[1] = target: T1, Nonstructural protein 5A (Hepatitis C virus) (UniProt Q5L478); assay: Inhibition of NS5A in HCV genotype 1a infected in HuH7 replicon cells assessed as decrease in viral replication after 3 days by RT-PCR method; format: cell-based; conditions: Hepatitis C virus subtype 1a
T1 sequence (whole entry): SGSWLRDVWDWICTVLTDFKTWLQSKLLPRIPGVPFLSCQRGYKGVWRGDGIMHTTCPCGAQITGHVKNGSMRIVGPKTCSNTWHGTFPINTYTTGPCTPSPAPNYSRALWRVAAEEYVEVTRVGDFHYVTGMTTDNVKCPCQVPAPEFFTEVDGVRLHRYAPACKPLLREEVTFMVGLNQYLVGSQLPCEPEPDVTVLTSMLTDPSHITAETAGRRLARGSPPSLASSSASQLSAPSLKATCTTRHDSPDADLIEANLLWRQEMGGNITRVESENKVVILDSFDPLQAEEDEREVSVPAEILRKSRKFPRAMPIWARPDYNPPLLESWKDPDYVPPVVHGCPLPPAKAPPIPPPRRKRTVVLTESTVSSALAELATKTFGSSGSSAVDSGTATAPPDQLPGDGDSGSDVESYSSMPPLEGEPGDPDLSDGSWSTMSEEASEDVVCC

[2] = target: T1, Nonstructural protein 5A (Hepatitis C virus); assay: Inhibition of NS5A in HCV genotype 1b infected in HuH7 replicon cells assessed as decrease in viral replication after 3 days by RT-PCR method; format: cell-based; conditions: Hepatitis C virus subtype 1b
[3] = target: T1, Nonstructural protein 5A (Hepatitis C virus); assay: Inhibition of NS5A L31M mutant in HCV genotype 2b infected in HuH7 replicon cells assessed as decrease in viral replication after 3 days by RT-PCR method; format: cell-based; conditions: Hepatitis C virus subtype 2b
[4] = target: T1, Nonstructural protein 5A (Hepatitis C virus); assay: Inhibition of NS5A in HCV genotype 3a infected in HuH7 replicon cells assessed as decrease in viral replication after 3 days by RT-PCR method; format: cell-based; conditions: Hepatitis C virus subtype 3a
[5] = target: T1, Nonstructural protein 5A (Hepatitis C virus); assay: Inhibition of NS5A in HCV genotype 4a infected in HuH7 replicon cells assessed as decrease in viral replication after 3 days by RT-PCR method; format: cell-based; conditions: Hepatitis C virus subtype 4a
[6] = system: T2, Nonstructural protein 5A (Hepatitis C virus), Q5L478 [Y93H]; assay: Inhibition of NS5A Y93H mutant in HCV genotype 1a infected in HuH7 replicon cells assessed as decrease in viral replication after 3 days by RT-PCR method; format: cell-based; conditions: Hepatitis C virus subtype 1a
T2 sequence (whole entry): T1 sequence (whole entry) with Y93H

[7] = target: T1, Nonstructural protein 5A (Hepatitis C virus); assay: Inhibition of NS5A L31V mutant in HCV genotype 1a infected in HuH7 replicon cells assessed as decrease in viral replication after 3 days by RT-PCR method; format: cell-based; conditions: Hepatitis C virus subtype 1a
[8] = Half life in Wistar Han rat at 2 mg/kg, iv by LC/MS method; format: ADME, organism-based; conditions: in vivo
Procedure, shortened: (§1)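 Male Wistar Han rats, two per group, dosed IV at 2 mg/kg in 60% PEG200. Plasma was obtained by centrifuging the blood, and compound concentrations were measured by LC/MS.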

[9] = Clearance in Wistar Han rat at 2 mg/kg, iv by LC/MS method; format: ADME, organism-based; conditions: in vivo; procedure, shortened: as §1
[10] = AUC in Wistar Han rat at 10 mg/kg, po by LC/MS method; format: ADME, organism-based; conditions: in vivo
Procedure, shortened: (§2)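 Male Wistar Han rats, two per dosing group, dosed orally at 10 mg/kg in 10% TWEEN. Plasma was separated from collected blood by centrifugation and analysed by LC/MS.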

[11] = Cmax in Wistar Han rat at 10 mg/kg, po by LC/MS method; format: ADME, organism-based; parameters: dose 10 mg/kg, route oral; conditions: in vivo; procedure, shortened: as §2
[12] = Oral bioavailability in Wistar Han rat at 10 mg/kg by LC/MS method; format: ADME, organism-based; conditions: in vivo; procedure, shortened: as §2
[13] = system: Hepatitis C virus subtype 1a; assay: Resistance ratio of EC90 for NS5A L31V mutant in HCV genotype 1a infected in HuH7 replicon cells to EC90 for NS5A in HCV genotype 1a infected in HuH7 replicon cells; format: cell-based
[14] = system: Hepatitis C virus subtype 1a; assay: Resistance ratio of EC90 for NS5A Y93H mutant in HCV genotype 1a infected in HuH7 replicon cells to EC90 for NS5A in HCV genotype 1a infected in HuH7 replicon cells; format: cell-based
[15] = Resistance ratio of EC90 for NS5A in HCV genotype 1b infected in HuH7 replicon cells to EC90 for NS5A in HCV genotype 1a infected in HuH7 replicon cells; format: cell-based
[16] = Resistance ratio of EC90 for NS5A L31M mutant in HCV genotype 2b infected in HuH7 replicon cells to EC90 for NS5A in HCV genotype 1a infected in HuH7 replicon cells; format: cell-based
[17] = Resistance ratio of EC90 for NS5A in HCV genotype 3a infected in HuH7 replicon cells to EC90 for NS5A in HCV genotype 1a infected in HuH7 replicon cells; format: cell-based
[18] = Resistance ratio of EC90 for NS5A in HCV genotype 4a infected in HuH7 replicon cells to EC90 for NS5A in HCV genotype 1a infected in HuH7 replicon cells; format: cell-based

SMILES	EC90 [1]	EC90 [2]	EC90 [3]	EC90 [4]	EC90 [5]	EC90 [6]	EC90 [7]	half-life [8]	clearance [9]	AUC [10]	Cmax [11]	bioavailability [12]	Ratio [13]	Ratio [14]	Ratio [15]	Ratio [16]	Ratio [17]	Ratio [18]
COC(=O)N[C@H](C(=O)N1CCC[C@H]1c1ncc(-c2cc(F)c3c(c2)O[C@@H](c2ccc4c(c2)OCCC4)n2c-3cc3cc(-c4cnc([C@@H]5CCCN5C(=O)[C@@H](NC(=O)OC)C5CCOCC5)[nH]4)ccc32)[nH]1)C(C)C	4 pM	6 pM	19 pM	8 pM	7 pM	35 pM	5 pM	3.2 h	11 mL/min/kg	0.13 µM·h	32 nM	0.8%	< 10	< 10	< 10	< 10	< 10	< 10
COC(=O)N[C@H](C(=O)N1CCC[C@H]1c1ncc(-c2cc(F)c3c(c2)O[C@@H](c2ccc(C(F)(F)F)s2)n2c-3cc3cc(-c4cnc([C@@H]5CCCN5C(=O)[C@@H](NC(=O)OC)C5CCOCC5)[nH]4)ccc32)[nH]1)C(C)C	3 pM	5 pM	10 pM	6 pM	3 pM	23 pM	5 pM	–	–	–	–	–	< 10	< 10	< 10	< 10	< 10	< 10
CCCc1ccc([C@@H]2Oc3cc(-c4cnc([C@@H]5CCCN5C(=O)[C@@H](NC(=O)OC)C(C)C)[nH]4)cc(F)c3-c3cc4cc(-c5cnc([C@@H]6CCCN6C(=O)[C@@H](NC(=O)OC)C6CCOCC6)[nH]5)ccc4n32)s1	2 pM	6 pM	12 pM	5 pM	2 pM	9 pM	3 pM	–	–	–	–	–	< 10	< 10	< 10	< 10	< 10	< 10
COC(=O)N[C@H](C(=O)N1CCC[C@H]1c1ncc(-c2cc(F)c3c(c2)O[C@@H](c2ccc4c(c2)CCCO4)n2c-3cc3cc(-c4cnc([C@@H]5CCCN5C(=O)[C@@H](NC(=O)OC)C5CCOCC5)[nH]4)ccc32)[nH]1)C(C)C	5 pM	3 pM	1070 pM	9 pM	6 pM	356 pM	7 pM	–	–	–	–	–	< 10	< 10	< 10	< 10	< 10	< 10
